Data set [1] can be described thus: Cmax in rat (PO dose). The note with it: in vivo. The format is ADME, organism-based. More on the design: route oral. The method in brief:
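Male Sprague-Dawley rats (190-210 g) were fasted overnight with water available. Dosing was 10 mg/kg po as a suspension in 2% arabic gum. Jugular vein blood was drawn at 30, 60 and 120 min, and active-form plasma levels were measured by HPLC. Cmax is the highest of these three time points.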

Data set [2] can be described thus: Elimination T1/2 in Guinea pig (IV dose). The note with it: in vivo, read-out: T1/2 beta.
Another data set can be described thus: Tmax in rat (PO dose). The note with it: in vivo.
The species entered for a further data set is Homo sapiens. Briefly: Inhibition of collagen-induced platelet aggregation in human platelet-rich plasma. The format is functional. In short, it runs like this:
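Human citrated PRP (160g, 15 min, room temperature) with platelet-poor plasma as reference. Samples at various concentrations were added at 37 °C 1 min before 5 µg/mL collagen. Aggregation was read as the increase in light transmission. Percent inhibition of aggregation rate versus control gave IC50 from dose-inhibition curves. Values are means ± SEM of three experiments; GRGDS peptide served as reference.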

The target of data set [3] is Integrin alpha-IIb/beta-3 (Homo sapiens, UniProt P05106+P08514). Briefly: Binding affinity to human fibrinogen receptor. The format is protein-complex assay. The method in brief: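 Competitive solid-phase ELISA. Plates were coated with 5 µg/mL human GPIIb/IIIa overnight at 4 °C and blocked 3 h at room temperature with 35 mg/mL BSA in 50 mM Tris, 100 mM NaCl, 2 mM CaCl₂, 0.02% NaN₃, pH 7.4. Human fibrinogen solution (30 µg/mL as added) plus inhibitor was incubated 3 h at room temperature. Bound fibrinogen was detected with alkaline phosphatase-conjugated anti-human fibrinogen antibody.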
Chain of Integrin alpha-IIb/beta-3 (P05106 27-788 limits assumed): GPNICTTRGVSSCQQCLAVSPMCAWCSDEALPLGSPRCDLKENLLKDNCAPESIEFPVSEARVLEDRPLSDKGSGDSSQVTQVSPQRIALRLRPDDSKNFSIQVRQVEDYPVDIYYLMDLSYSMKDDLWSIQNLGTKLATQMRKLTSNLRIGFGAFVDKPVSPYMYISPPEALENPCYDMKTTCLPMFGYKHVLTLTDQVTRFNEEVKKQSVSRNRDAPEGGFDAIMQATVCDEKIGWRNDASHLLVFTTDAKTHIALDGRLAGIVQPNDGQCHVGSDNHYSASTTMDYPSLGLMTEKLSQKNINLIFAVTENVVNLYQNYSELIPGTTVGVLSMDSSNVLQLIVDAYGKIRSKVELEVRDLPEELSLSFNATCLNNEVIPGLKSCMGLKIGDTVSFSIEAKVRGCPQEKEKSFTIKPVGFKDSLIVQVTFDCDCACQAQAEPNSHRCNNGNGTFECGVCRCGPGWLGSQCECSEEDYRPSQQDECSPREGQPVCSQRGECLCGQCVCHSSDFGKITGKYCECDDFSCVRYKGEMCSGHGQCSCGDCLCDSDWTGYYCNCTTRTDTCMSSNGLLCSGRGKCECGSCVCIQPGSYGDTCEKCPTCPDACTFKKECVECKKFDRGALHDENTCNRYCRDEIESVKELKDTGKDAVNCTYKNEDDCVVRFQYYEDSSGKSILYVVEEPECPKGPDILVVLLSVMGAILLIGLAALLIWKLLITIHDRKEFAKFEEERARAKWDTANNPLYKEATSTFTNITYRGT
Chain of Integrin alpha-IIb/beta-3 (P08514 32-887 limits assumed): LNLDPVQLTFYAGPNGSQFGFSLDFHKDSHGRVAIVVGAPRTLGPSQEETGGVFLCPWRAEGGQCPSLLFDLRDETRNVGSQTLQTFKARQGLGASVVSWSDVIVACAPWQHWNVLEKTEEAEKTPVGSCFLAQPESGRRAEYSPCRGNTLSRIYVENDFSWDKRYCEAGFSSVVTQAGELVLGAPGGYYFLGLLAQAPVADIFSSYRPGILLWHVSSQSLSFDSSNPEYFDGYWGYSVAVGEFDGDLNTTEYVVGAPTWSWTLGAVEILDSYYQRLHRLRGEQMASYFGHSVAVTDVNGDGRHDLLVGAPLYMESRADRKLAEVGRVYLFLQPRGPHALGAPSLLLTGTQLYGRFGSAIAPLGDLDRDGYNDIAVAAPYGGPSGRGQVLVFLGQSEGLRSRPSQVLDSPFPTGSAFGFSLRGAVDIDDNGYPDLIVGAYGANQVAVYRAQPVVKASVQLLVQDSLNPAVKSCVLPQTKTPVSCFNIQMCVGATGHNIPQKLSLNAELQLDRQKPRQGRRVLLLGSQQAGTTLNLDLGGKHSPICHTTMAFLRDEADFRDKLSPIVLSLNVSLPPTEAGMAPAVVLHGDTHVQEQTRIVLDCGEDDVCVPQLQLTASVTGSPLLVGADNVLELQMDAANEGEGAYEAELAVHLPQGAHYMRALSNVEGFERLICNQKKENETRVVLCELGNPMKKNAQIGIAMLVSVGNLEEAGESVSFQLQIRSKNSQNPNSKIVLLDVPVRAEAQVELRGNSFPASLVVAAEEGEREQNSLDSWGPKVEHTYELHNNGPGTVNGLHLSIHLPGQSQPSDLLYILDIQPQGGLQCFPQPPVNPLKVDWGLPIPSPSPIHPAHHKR
Chain of Integrin alpha-IIb/beta-3 (P08514 891-1039 limits assumed): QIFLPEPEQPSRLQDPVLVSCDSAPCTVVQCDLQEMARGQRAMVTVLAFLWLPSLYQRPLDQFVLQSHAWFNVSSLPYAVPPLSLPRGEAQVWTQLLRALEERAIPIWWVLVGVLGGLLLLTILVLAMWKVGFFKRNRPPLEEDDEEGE

Data set [4] in a line: Elimination T1/2 in Guinea pig (IV dose). The note with it: in vivo.

SMILES strings stand for the structures.

A word on the Cmax: it is the highest concentration seen after dosing. As usually defined, the Tmax is the time from dosing to the highest level. By IC50 is commonly meant the point on the concentration scale where inhibition reaches its midpoint. Consider `CCOC(=O)CC1CCN(C(=O)C(C)(C)C(CC)NC(=O)c2ccc(C(=N)N)cc2F)CC1` (stereo not given), for which the highest level in data set [1] (Cmax) was 90 ng/mL. Also, the half-life in data set [2] worked out at 1.48 h. The Tmax in “Tmax in rat (PO dose)” was 0.5 h. The IC50 came to 62 nM in the data set listed under Homo sapiens and 2.7 nM in data set [3].
As for `C/C=C/C(NC(=O)c1ccc(C(=N)N)cc1)C(C)(C)C(=O)N1CCC(CC(=O)O)CC1` (stereo not given), the half-life in data set [2] came out at 0.933 h. Further, the IC50 in the data set filed under Homo sapiens was 170 nM; in data set [3], 13 nM.
For the compound `CCC(NC(=O)c1ccc(C(=N)N)cc1)C(C)(C)C(=O)N1CCC(CC(=O)O)CC1` (stereo not given), the half-life in data set [2] worked out at 1.3 h. This compound returned an IC50 in the data set filed under Homo sapiens of 85 nM.
In data set [3], `CC(C)(CNC(=O)c1ccc(C(=N)N)cc1)C(=O)N1CCC(CC(=O)O)CC1` registered an IC50 of 125 nM.
`CC(C)(C(=O)N1CCC(CC(=O)O)CC1)C(NC(=O)c1ccc(C(=N)N)cc1)c1ccc(Cl)cc1` (stereo not given): the half-life in data set [2] is 1.2 h. The IC50 came to 660 nM in the data set filed under Homo sapiens and 34.7 nM in data set [3].
In data set [1], `CCOC(=O)CC1CCN(C(=O)C(C)(C)C(CC)NC(=O)c2ccc(C(=N)N3CCCC3)cc2F)CC1` (stereo not given) had a Cmax of 194 ng/mL. Further, the half-life in data set [2] amounted to 2.07 h. Also, in the data set “Tmax in rat (PO dose)”, the Tmax was 1 h. Further, the half-inhibitory concentration (IC50) in the data set listed under Homo sapiens came to 89 nM; in data set [3], 7 nM.
For `CN(C(=O)c1ccc(C(=N)N)cc1)C(c1ccccc1)C(C)(C)C(=O)N1CCC(CC(=O)O)CC1` (stereo not given), in data set [2], the half-life turned out to be 1.42 h. Moreover, the IC50 in the data set filed under Homo sapiens worked out at 300 nM; in data set [3] it was 21.3 nM.
For `CC(C)(C(=O)N1CCC(CC(=O)O)CC1)C(NC(=O)c1ccc(C(=N)N)cc1)c1ccc(O)cc1` (stereo not given), in data set [2], the half-life was found to be 1.05 h. Further, the IC50 in the data set listed under Homo sapiens was 220 nM; in data set [3], 23.7 nM.
With `CCOC(=O)CC1CCN(C(=O)C(C)(C)C(CC)NC(=O)c2ccc(C(=N)N3CCSC3)cc2F)CC1` (stereo not given), in data set [1], the peak level (Cmax) was 1210 ng/mL. Besides, the half-life in data set [2] was determined as 1.83 h. For the same compound, in the data set “Tmax in rat (PO dose)”, the Tmax was 0.5 h. For the same compound, the IC50 in the data set listed under Homo sapiens worked out at 45 nM; in data set [3], 2.3 nM.
For the compound `CCCCCC(NC(=O)c1ccc(C(=N)N)cc1)C(C)(C)C(=O)N1CCC(CC(=O)O)CC1` (stereo not given), the half-life in data set [2] worked out at 0.517 h. The figures for the IC50 (in the data set filed under Homo sapiens; in data set [3]) were 160 nM and 22.3 nM, respectively.
For `CC(C)(C(=O)N1CCC(CC(=O)O)CC1)C(NC(=O)c1ccc(C(=N)N)cc1Cl)c1ccccc1` (stereo not given), the half-life in data set [2] stood at 1.25 h. Also, the IC50 in the data set filed under Homo sapiens amounted to 370 nM; in data set [3] it was 27.3 nM.
With `CCOC(=O)CC1CCN(C(=O)C(C)(C)C(CC)NC(=O)c2ccc(C(=N)N3CCN(c4ccc(F)cc4)CC3)cc2F)CC1` (stereo not given), the Cmax in data set [1] was 232 ng/mL. For the same compound, the half-life in data set [2] was determined as 0.417 h. In “Tmax in rat (PO dose)”, the Tmax was 1 h. Moreover, the half-inhibitory concentration (IC50) was determined as 79 nM in the data set filed under Homo sapiens and 5.6 nM in data set [3].
`CCOC(=O)CC1CCN(C(=O)C(C)(C)C(CC)NC(=O)c2ccc(C(=N)N3CCC(O)CC3)cc2F)CC1` (stereo not given) gave a Cmax in data set [1] of 290 ng/mL. Besides, the half-life in data set [2] was determined as 3.5 h. Besides, the time to peak (Tmax) in “Tmax in rat (PO dose)” was 1 h. Further, the IC50 is 48 nM in the data set listed under Homo sapiens and 5.8 nM in data set [3].
Take `CCCCC(NC(=O)c1ccc(C(=N)N)cc1F)C(C)(C)C(=O)N1CCC(CC(=O)O)CC1` (stereo not given): the half-life in data set [2] is 1.3 h. Moreover, the IC50 turned out to be 81 nM in the data set filed under Homo sapiens and 5.7 nM in data set [3].
The corresponding values for `CC(C)(C(=O)N1CCC(CC(=O)O)CC1)C(NC(=O)c1ccc(C(=N)N)cc1)c1cccc(O)c1` (stereo not given) are 1.08 h, 76 nM and 2.6 nM.
In data set [4], `CC(C)(C(=O)N1CCC(CC(=O)O)CC1)C(NC(=O)c1ccc(C(=N)N)cc1)c1ccccc1` (stereo not given) came in with a half-life of 0.533 h. For the same compound, the IC50 in the data set filed under Homo sapiens was 230 nM; in data set [3] it was 25.3 nM.
Take `CCCC(NC(=O)c1ccc(C(=N)N)cc1)C(C)(C)C(=O)N1CCC(CC(=O)O)CC1` (stereo not given): the half-life in data set [2] amounted to 0.9 h. The IC50 in the data set filed under Homo sapiens was determined as 82 nM; in data set [3], 5.1 nM.
`CC(C)C(NC(=O)c1ccc(C(=N)N)cc1)C(C)(C)C(=O)N1CCC(CC(=O)O)CC1` (stereo not given): in data set [2], the half-life came out at 0.8 h. The IC50 is 150 nM in the data set filed under Homo sapiens and 8.6 nM in data set [3].
As to `CC(C)CC(NC(=O)c1ccc(C(=N)N)cc1)C(C)(C)C(=O)N1CCC(CC(=O)O)CC1` (stereo not given), in data set [2], the half-life amounted to 0.917 h. In addition, the figures for the IC50 (in the data set listed under Homo sapiens; in data set [3]) were 81 nM and 2.7 nM, respectively.
`CCCCC(NC(=O)c1ccc(C(=N)N)cc1)C(C)(C)C(=O)N1CCC(CC(=O)O)CC1` (stereo not given): the half-life in data set [2] is 1.03 h. The IC50 stood at 82 nM in the data set listed under Homo sapiens and 3.8 nM in data set [3].
The like results for `CC(C)(C(=O)N1CCC(CC(=O)O)CC1)C(NC(=O)c1ccc(C(=N)N)cc1)c1cccc(Cl)c1` (stereo not given) were, in that order, 2.5 h, 250 nM and 31.3 nM.
Turning to `CC(C)(/C=C/C(=O)c1ccc(C(=N)N)cc1)C(=O)N1CCC(CC(=O)O)CC1`, the IC50 in the data set listed under Homo sapiens came out at 310 nM; in data set [3] it was 36 nM.
For the compound `CC(C)(C(=O)N1CCC(CC(=O)O)CC1)C(NC(=O)c1ccc(C(=N)N)cc1)c1ccc2ccccc2c1` (stereo not given), the half-life in data set [2] came to 0.85 h. The IC50 in the data set listed under Homo sapiens stood at 380 nM; in data set [3] it was 21 nM.
The like results for `CC(C)(C(=O)N1CCC(CC(=O)O)CC1)C(CCc1ccccc1)NC(=O)c1ccc(C(=N)N)cc1` (stereo not given) were, in that order, 0.767 h, 160 nM and 47.3 nM.
In the case of `CCC(NC(=O)c1ccc(C(=N)N)cc1F)C(C)(C)C(=O)N1CCC(CC(=O)O)CC1` (stereo not given), the half-life in data set [2] is 1.48 h. Further, the 50% inhibitory concentration (IC50) in the data set listed under Homo sapiens amounted to 62 nM; in data set [3], 2.7 nM.
Turning to `CCOC(=O)CC1CCN(C(=O)C(C)(C)C(CC)NC(=O)c2ccc(C(=N)N3CCN(C)CC3)cc2F)CC1` (stereo not given), in data set [1], the highest concentration (Cmax) came out at 392 ng/mL. In addition, in data set [2], the half-life was 1.77 h. In addition, the Tmax in “Tmax in rat (PO dose)” is 2 h. Also, the results for the half-inhibitory concentration (IC50) (in the data set filed under Homo sapiens; in data set [3]) were 72 nM and 5.4 nM, respectively.
Take `CC(NC(=O)c1ccc(C(=N)N)cc1F)C(C)(C)C(=O)N1CCC(CC(=O)O)CC1` (stereo not given): in data set [2], the half-life was found to be 1.4 h. Also, the results for the IC50 (in the data set filed under Homo sapiens; in data set [3]) were 76 nM and 4.3 nM, respectively.
In data set [1], `CCOC(=O)CC1CCN(C(=O)C(C)(C)C(CC)NC(=O)c2ccc(C(=N)N3CCOCC3)cc2F)CC1` (stereo not given) returned a Cmax of 922 ng/mL. In data set [2], the half-life worked out at 4.62 h. For the same compound, the time of peak concentration (Tmax) in “Tmax in rat (PO dose)” was 0.5 h. Moreover, the IC50 in the data set filed under Homo sapiens came to 160 nM; in data set [3], 4 nM.
`C#CCN(C(=O)c1ccc(C(=N)N)cc1)C(CCCC)C(C)(C)C(=O)N1CCC(CC(=O)O)CC1` (stereo not given): the half-life in data set [2] is 1.5 h. For the same compound, the values for the IC50 (in the data set filed under Homo sapiens; in data set [3]) were 1400 nM and 363 nM, respectively.
The like results for `CC(NC(=O)c1ccc(C(=N)N)cc1)C(C)(C)C(=O)N1CCC(CC(=O)O)CC1` (stereo not given) were, in that order, 0.883 h, 82 nM and 5.3 nM.

Source of the values: ChEMBL document CHEMBL1130999, “GPIIb/IIIa integrin antagonists with the new conformational restriction unit, trisubstituted beta-amino acid derivatives, and a substituted benzamidine structure” (J Med Chem, 1998).
